Compound activity deposited in PubChem BioAssay by several laboratories.
Most compounds without a hit are left out; they make up all but 2.2% or so of the library.
Tn7 DDE FP: disrupts Tn7 cyclic peptide binding to fibrin D-Dimer-E complex | P02675 | FP displacement of FITC-Tn7 peptide from fibrin DD(E); 0% = median of compound wells per plate | inhibition, % at 8.3 µM | hit rate 0.13% among 370,000 | AID 720508;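 active means inhibition above the mean of compounds falling within the control limits plus 3 SD of them, cut at about 14% in these data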;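 further: 0% = plate median of compound wells and 100% = 10 µM Aha-Tn7 peptide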
Target sequence (P02675 whole entry, looked up): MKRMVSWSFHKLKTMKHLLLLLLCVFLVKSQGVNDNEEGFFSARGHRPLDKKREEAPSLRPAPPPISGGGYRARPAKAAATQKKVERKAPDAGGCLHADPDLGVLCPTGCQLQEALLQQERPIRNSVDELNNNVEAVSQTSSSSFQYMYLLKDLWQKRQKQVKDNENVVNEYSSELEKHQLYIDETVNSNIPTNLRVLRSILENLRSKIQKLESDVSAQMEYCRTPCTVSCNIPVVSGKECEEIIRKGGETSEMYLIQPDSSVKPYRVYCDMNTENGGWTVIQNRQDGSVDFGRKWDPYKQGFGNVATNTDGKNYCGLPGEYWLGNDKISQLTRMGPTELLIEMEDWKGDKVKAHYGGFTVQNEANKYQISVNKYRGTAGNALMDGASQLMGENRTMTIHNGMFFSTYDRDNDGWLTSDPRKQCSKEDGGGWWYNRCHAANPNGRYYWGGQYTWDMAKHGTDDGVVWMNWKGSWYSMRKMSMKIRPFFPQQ
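Assay system: Human fibrin DD(E) protein | Medium: Tris buffer with calcium and detergent, pH 7.8 | Reagent: 0.1 µM fluorescent Tn7 | Compound dosing: Single point at 8.3 µM | Times: 10 min preincubation, 3 h with tracer, room temperature | Detection: Fluorescence polarization of the labelled Tn7 tracer | Controls: Aha-Tn7 high control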
MT1-MMP act inh: blocks activation of human MT1-MMP; AID 651647; HT1080 RFP-PRO-GFP cells, GFP/RFP ratio fluorescence, overnight; percent of plate control window, DMSO zero; hit rate 0.061% among 360,000; GFP/RFP ratio change, % at 20 µM;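 active means GFP/RFP ratio change of at least 30% with cell ATP level not reduced by more than half and red fluorescence within 50% of control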
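Compound: 20 µM single dose, 1% DMSO / System: HT1080 RFP-PRO-GFP cells / Controls: DMSO and RFP-L50D-GFP cell wells / Read-out basis: GFP/RFP fluorescence ratio / Schedule: overnight compound exposure at 37 °C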
Neddylation inh: inhibitors of human cullin neddylation | P61081+Q13564 | TR-FRET cullin neddylation, biochemical | calls only at 25 µM | hit rate 0.58% among 360,000 | AID 651699; in the data active means inhibition above about 36%
SKN-1 inh: blocks SKN-1 activity in C. elegans; hit rate 0.49% among 360,000; C. elegans VP596 Pgst-4::GFP/RFP ratio, acrylamide-induced, 24 h; inhibition, % at 21.8 µM;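 active means interference check ratio from 0.5 to 1.5 plus GFP to RFP signal ratio inhibition reaching or exceeding a fixed threshold, cut at about 30% in these data, passing the limit was not always enough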
KLK7 zymogen act: activates the human kallikrein-7 zymogen. activation, % at 7 µM. AID 652039. purified proKLK7, EDANS-DABCYL substrate fluorescence; 100% is mature enzyme control, 0% vehicle. hit rate 0.9% among 370,000. P49862;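 active means activation above the mean of all tested compounds plus 3 SD, computed per campaign excluding outliers beyond control limits, cut at about 13% in these data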
Target sequence (P49862 whole entry, looked up): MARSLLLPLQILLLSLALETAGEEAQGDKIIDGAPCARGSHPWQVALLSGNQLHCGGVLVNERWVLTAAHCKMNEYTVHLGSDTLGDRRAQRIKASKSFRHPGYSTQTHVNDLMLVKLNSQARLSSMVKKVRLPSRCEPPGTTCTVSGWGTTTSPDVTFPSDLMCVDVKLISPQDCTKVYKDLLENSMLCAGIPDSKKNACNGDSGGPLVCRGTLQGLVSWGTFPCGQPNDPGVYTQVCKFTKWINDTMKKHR
Tn6 DDE FP: disrupts Tn6 cyclic peptide binding to fibrin D-Dimer-E complex; P02675; Fibrin DD(E) TRITC-Tn6 fluorescence polarization displacement; inhibition, % at 8.3 µM; hit rate 0.21% among 370,000;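 active means inhibition above a per-campaign cutoff: mean of compounds within control limits plus 3 SD, cut at about 15% in these data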;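 further: 0% = median of all compound wells on the plate and 100% = blocking peptide control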
proKLK7 act conf: confirmation of human kallikrein-7 zymogen activators. shares compounds with KLK7 zymogen act. purified proKLK7, EDANS-DABCYL substrate fluorescence; scaled: vehicle 0, mature enzyme 100. activation, % at 7 µM. hit rate 68% among 3,200. AID 686949;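 active means activation, as change over the incubation, above the mean of all tested compounds plus 3 SD, cut at about 13% in these data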
EDANS-DABCYL int: optically interferes with EDANS-DABCYL signal, flagging KLK7 hits; EDANS-DABCYL substrate fluorescence interference, no enzyme, 4 h; solvent 0%, active enzyme control 100%; AID 686952; shares compounds with KLK7 zymogen act; hit rate 80% among 3,200; activation, % at 7 µM;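 active means activation above the all-compound mean plus 3 SD, ignoring values outside control-based bounds, cut at about 4.8% in these data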;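 further: value is the 4 h activation minus the activation read at time zero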
Starred values were filed as active, the others as inactive; i = inactive; · = not tested or not shown.

SMILES | Tn7 DDE FP | MT1-MMP act inh | Neddylation inh | SKN-1 inh | KLK7 zymogen act | Tn6 DDE FP | proKLK7 act conf | EDANS-DABCYL int
COc1ccccc1-c1c(C)oc2c(CN3CCN(CCO)CC3)c(O)ccc2c1=O | 7.8 | -1.2 | · | 11.9 | 72.5* | 1.5 | 68.3* | 74.8*
O=C(Nc1cccc(NC(=O)C2CCCO2)c1)C1CCCO1 (stereo not drawn) | -1.5 | 0.8 | i | -9.8 | 0.3 | -0.3 | · | ·
CN(C)C=Nc1ccc2nn(-c3ccccc3)nc2c1 | -0.9 | 0.5 | · | -9.1 | 18.6* | 4.4 | 66.0* | 69.2*
c1ccc2c(c1)ncn2Cc1nnc2sc(-c3ccc4c(c3)OCO4)nn12 | -5.2 | 6.5 | i | 17.4 | 2.0 | 4.5 | · | ·
COC(=O)C1=CN(C2CC2)C=C(C(=O)OC)C1c1ccc(C(=O)OC)cc1 | -9.1 | 8.2 | · | 0.4 | 3.5 | -6.7 | · | ·
O=C1c2[nH]c3ccccc3c2CC1N1C(=O)c2ccccc2C1=O (stereo not drawn) | -9.2 | 3.2 | i | 12.9 | 29.8* | 10.7 | 18.5* | 17.7*
Cc1ccc(C(=O)N/N=C/c2cn(Cc3ccccc3)c3ccccc23)cn1 | -4.2 | -0.1 | i | 8.4 | -0.6 | -7.9 | · | ·
O=C1Nc2ccccc2/C1=C/c1cccnc1 | 3.4 | -12.0 | i | -1.7 | 0.3 | -5.1 | · | ·
CCOC(=O)N1CCN(C(=O)c2cc3ccccc3o2)CC1 | -0.9 | 0.1 | i | 0.9 | 0.5 | -3.8 | · | ·
N#Cc1c(C(F)(F)F)cc(=O)n2c1[nH]c1ccccc12 | 2.2 | -6.0 | · | 17.6 | 51.9* | -2.1 | 64.1* | 66.4*
CC(CC(=O)Nc1ccc2c(c1)c(=O)n(C)n2Cc1ccc(F)cc1)C(F)(F)F (stereo not drawn) | 1.5 | -0.9 | · | 30.1 | 15.5* | 1.0 | -7.7 | -10.8
O=c1[nH]c(Nc2ccccn2)cc2ccccc12 | 2.6 | 12.0 | · | 14.2 | 21.5* | -2.2 | 21.4* | 20.8*
C#CCNC(=O)c1cc2cccnc2nc1N | 3.0 | · | · | · | 18.0* | 4.3 | 46.4* | 45.3*
CCOC(=O)C1CCCN(CC(=O)Nc2ccc(C(=O)Nc3ccccc3OC)cc2)C1 (stereo not drawn) | 1.2 | 0.7 | i | -2.2 | 0.2 | -0.6 | · | ·
Cc1ccccc1C(OCCN(C)C)c1ccccc1 (stereo not drawn) | -0.4 | 1.5 | i | -28.4 | -0.1 | 3.1 | · | ·
CC1(C)C2CCC1(C)C(OC(=O)C[n+]1ccccc1N)C2 (stereo not drawn) | -4.2 | 2.2 | i | 1.3 | 52.3* | -6.5 | 99.4* | 100.3*
CCN(CC(=O)Nc1ccccc1OC)C(=O)CC1CCCC1 | -6.4 | 4.0 | i | 12.4 | 1.2 | -1.6 | · | ·
CN(C)[C@@H]1CCN(c2cccc3c2S(=O)(=O)N2CC[C@H](C2)O3)C1 | 3.1 | · | · | · | -0.1 | -3.4 | · | ·
Cc1ccc(Cl)cc1NC(=O)C1CCCCC1C(=O)O (stereo not drawn) | -1.9 | 6.3 | i | 3.8 | 14.7* | 2.8 | 1.7 | 0.3
CCc1nn(C(CC)C(=O)NCc2cccs2)c(=O)c2cc3occc3n12 (stereo not drawn) | -2.3 | 0.9 | i | 0.7 | -0.1 | -2.9 | · | ·
COc1cccc(-c2nnc(-c3ccc(C(F)(F)F)cc3)o2)c1OC | -2.7 | -0.6 | i | 9.2 | -0.3 | -0.8 | · | ·
CNC(=O)c1ccc(Nc2nnc(-c3ccc(C(N)=O)cc3)c3ccccc23)cc1 | -6.7 | · | i | 8.4 | 132.8* | -5.7 | 7.2 | 108.3*
COc1ccc(NC(=O)Nc2ccc([N+](=O)[O-])cc2)cn1 | -0.3 | -11.9 | i | -6.3 | -0.9 | -7.3 | · | ·
COc1ccc(-c2coc3cc(O)ccc3c2=O)cc1 | 5.8 | -1.4 | · | -7.9 | -7.3 | 3.2 | · | ·
S=C(NCCc1ccccc1)N1CCN(C2CCCCC2)CC1 | -1.8 | 4.4 | i | 14.8 | 0.3 | -2.7 | · | ·
SMILES | Tn7 DDE FP | MT1-MMP act inh | Neddylation inh | SKN-1 inh | KLK7 zymogen act | Tn6 DDE FP | proKLK7 act conf | EDANS-DABCYL int
CCOC(=O)CNc1c(-c2ccc(Cl)cc2)nc2cnccn12 | -1.3 | -3.2 | · | -7.8 | 64.6* | -7.8 | 77.0* | 80.3*
CCCn1c(NCc2cc(C)ccc2O)nc2ccccc21 | -1.8 | 0.6 | i | -0.5 | 0.5 | -1.5 | · | ·
CC(C)CNC(=S)N(CCN(C)C)Cc1cc2cc3c(cc2[nH]c1=O)OCO3 | 2.6 | -3.9 | i | 2.3 | 2.9 | -1.4 | · | ·
CCc1c(C)nc(SCC(=O)CC(=O)OC(C)C)c(C#N)c1C | -0.8 | 6.3 | i | 4.4 | 48.2* | -2.6 | 26.5* | 24.1*
Cc1nc2nc(N)nc(OCc3ccccc3)c2nc1C | 5.9 | 2.7 | · | 0.3 | 59.4* | 1.0 | 75.4* | 80.2*
CN1CCCC1CCNc1ccc2c(=O)c3ccccc3oc2c1 (stereo not drawn) | -7.6 | 2.5 | i | 7.6 | 76.2* | -8.6 | 71.7* | 80.0*
Cc1cc(-n2c(=O)c(C#N)cc3c(=O)n4ccccc4nc32)no1 | -3.1 | -8.3 | · | 24.3 | 21.9* | 1.1 | 29.5* | 56.6*
COCCN1CCn2c(nc3cc(NC(=O)NC4CCCCC4)ccc32)C1 | -3.5 | -2.4 | · | -3.3 | 15.5* | 5.6 | -21.6 | -14.1
Cc1cc(C)c(C#N)c(SCC(=O)Nc2cc(C)on2)n1 | 2.4 | 5.4 | i | 1.8 | 15.7* | 3.8 | 102.5* | 109.0*
Cc1ccc(-c2cc(C(=O)O)c3ccccc3n2)s1 | 3.0 | -2.7 | · | 4.2 | 54.1* | 6.1 | 63.5* | 70.7*
CC(=O)Nc1cccc(NC(=O)CCc2ccccc2)c1 | 2.1 | 6.7 | i | -19.7 | 0.4 | -3.2 | · | ·
COc1ccc(C(=O)Oc2cc(C(=S)N3CCOCC3)ccc2OC)cc1 | -6.9 | -1.2 | i | -3.4 | 0.4 | -6.0 | · | ·
COc1cc(NC(=O)c2ccco2)c(OC)cc1NC(=O)CCC(=O)Nc1cc(C)cc(C)c1 | 5.3 | 1.9 | · | 2.6 | -20.5 | 1.0 | · | ·
N#Cc1ccccc1NC(=O)c1ccccc1OCC(=O)Nc1ccc2c(c1)oc1ccccc12 | 4.5 | -1.9 | i | 7.0 | 0.3 | 5.3 | · | ·
Cc1ccc(C(=O)/C=C/Nc2ccc(S(=O)(=O)Nc3cc(C)nc(C)n3)cc2)cc1 | -4.2 | 4.7 | i | 16.9 | 29.6* | -5.0 | 148.4* | 118.9*
Cc1c(OCC(=O)NCCCn2ccnc2)ccc2c3c(c(=O)oc12)CCCC3 | -6.6 | -1.1 | i | 7.1 | -0.2 | 6.2 | · | ·
COc1c2ccoc2nc2c(OC)c(OCC(OC(C)=O)C(C)(C)O)ccc12 (stereo not drawn) | -1.3 | -6.6 | · | -2.7 | 18.5* | -2.4 | 13.3* | 13.4*
O=C(CN1C(=O)NC2(CCCC2)C1=O)Nc1nc2ccccc2s1 | -0.6 | 4.0 | i | 13.5 | -0.1 | -2.0 | · | ·
